{
  "source": "ChEMBL document CHEMBL1671691",
  "about": "(Antimicrob Agents Chemother, 2010)",
  "key": {"[1]": {"test_system": "Influenza A virus", "assay": "Antiviral activity against adamantane-, zanamivir-susceptible oseltamivir-resistant Influenza A virus (A/Georgia/20/2006(H1N1)) harboring neuraminidase H274Y mutant infected in MDCK cells assessed as inhibition of viral replication after 3 days by microscopic analysis using crystal violet stain", "type": "functional, organism-based", "summary_of_the_method": "(§1)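 Confluent MDCK-ATCC monolayers infected with virus diluted to give 15–45 plaques/well. Adsorption 1 h at 37°C without drug, then washed. Overlaid with 0.8% agarose in MEM containing drug plus TPCK-trypsin: 3 μg/ml for seasonal viruses, 2 μg/ml for 2009 A(H1N1). Incubated 3 days at 37°C, 5% CO2. Ethanol-fixed, crystal violet-stained, plaques counted. EC50 by curve fit; duplicates on three occasions, mean ± SD.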"}, "[2]": {"test_system": "Influenza A virus", "assay": "Antiviral activity against adamantane-resistant zanamivir-,oseltamivir-susceptible Influenza A virus (A/Washington/01/2007(H3N2)) harboring M2 S31N mutant infected in MDCK cells assessed as inhibition of viral replication after 3 days by microscopic analysis using crystal violet stain", "type": "functional, organism-based", "summary_of_the_method": "as §1"}, "[3]": {"test_system": "Influenza A virus", "assay": "Antiviral activity against oseltamivir-susceptible zanamivir-, adamantane-resistant Influenza A virus (A/Texas/12/2007 (clone)(H3N2)) harboring neuraminidase E119I mutant and harboring M2 S31N mutant infected in MDCK cells assessed as inhibition of viral replication after 3 days by microscopic analysis using crystal violet stain", "type": "functional, organism-based, Influenza A virus (A/Texas/12/2007(H3N2))"}, "[4]": {"test_system": "Influenza A virus", "assay": "Antiviral activity against adamantane-resistant zanamivir-,oseltamivir-susceptible Influenza A virus (A/Florida/01/2009(H3N2)) harboring M2 S31N mutant infected in MDCK cells assessed as inhibition of viral replication after 3 days by microscopic analysis using crystal violet stain", "type": "functional, organism-based", "summary_of_the_method": "as §1"}, "[5]": {"test_system": "Influenza B virus", "assay": "Antiviral activity against oseltamivir-susceptible zanamivir-, adamantane-resistant Influenza B virus B/Memphis/20/1996 harboring neuraminidase R152K mutant infected in MDCK cells assessed as inhibition of viral replication after 3 days by microscopic analysis using crystal violet stain", "type": "functional, cell-based, B/Memphis/20/96"}, "[6]": {"test_system": "Influenza B virus", "assay": "microbe, parasite or virus in culture", "conditions": "B/Memphis/20/96, MDCK, 72 h"}},
  "data": [
    {"compound": "NC(=O)c1ncn([C@@H]2O[C@H](CO)[C@@H](O)[C@H]2O)n1", "note": "[RIBAVIRIN]", "values": [
      {"measurement": "EC50", "setting": "[1]", "value": 19.7, "unit": "µM"},
      {"measurement": "EC50", "setting": "[2]", "value": 35.6, "unit": "µM"},
      {"measurement": "EC50", "setting": "[3]", "value": 46.7, "unit": "µM"},
      {"measurement": "EC50", "setting": "[4]", "value": 20.9, "unit": "µM"},
      {"measurement": "EC50", "setting": "[5]", "value": 25, "unit": "µM"},
      {"measurement": "EC50", "setting": "[6]", "value": 13.9, "unit": "µM"}
    ]}
  ]
}
